Source: PubChem
Hits are enriched below; roughly 1.1% of the tested compounds scored in any of these assays.
FXIIa inh = inhibitors of human coagulation factor XIIa | P00748 | purified FXIIa, Boc-QGR-AMC fluorogenic substrate, 2 h | inhibition, % at 5 µM | hit rate 0.3% among 220,000 | AID 800; in the data active = inhibition above about 40%
FXIa inh 1536 = factor XIa (human) inhibition | P03951 | purified FXIa, Boc-Glu-Ala-Arg-AMC fluorogenic substrate | inhibition, % at 5 µM | hit rate 0.14% among 220,000 | AID 798;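 active = inhibition of at least 40%; inactive = inhibition below 40%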;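 also: fluorescence of freed AMC excited at 355 nm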
hK5 inh = inhibitors of human kallikrein 5; hit rate 0.59% among 210,000; inhibition, % at 5 µM; AID 873; Q9Y337; recombinant hK5, fluorogenic AMC substrate cleavage;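 active = inhibition of 40% or more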
Thrombin inh = inhibitors of human thrombin; P00734; alpha-thrombin, Boc-VPR-AMC fluorogenic substrate cleavage; inhibition, % at 5 µM; hit rate 0.26% among 220,000; AID 1046;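 active = inhibition at or above 40%; inactive = inhibition below 40%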
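Material: human alpha-thrombin enzyme / Medium: pH 7.5 Tris (50 mM) with NaCl 150 mM, Tween 20 0.05% / Compound: single-point dosing at 5 µM, 0.2% DMSO / Incubation: enzyme reaction carried out at room temperature / Detection: AMC fluorescence, 355/460 nm / Read-out basis: percent inhibition scaled between no-compound controls and no-enzyme blanks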
Furin inhibitor = blocks human furin protease activity. inhibition, % at 20 µM or 30 µM. AID 463115. hit rate 0.061% among 220,000. purified furin, fluorogenic substrate cleavage; in the data active = inhibition above about 25%
A number is an active result; – = inactive; · = no result given.

SMILES | FXIIa inh | FXIa inh 1536 | hK5 inh | Thrombin inh | Furin inhibitor
CC(C)Sc1nc(SCC(=O)NCc2ccco2)c2c3c(sc2n1)COC(C)(C)C3 | – | – | 55 | – | –
COc1ccc(S(=O)(=O)Nc2ccc(CC#N)cc2)cc1 | – | – | 43.3 | – | –
CN(C)c1ccc(-c2nnn(CC(=O)Nc3ccccc3N3CCOCC3)n2)cc1 | – | – | 66 | – | –
Cc1c(C#N)c(O)n(C)c(=O)c1N=Nc1ccc(S(N)(=O)=O)cc1 | – | – | – | 57 | –
CCOC(=O)CSc1nc(Cc2ccccc2)nc2ccccc12 | – | – | – | – | –
CN(C)c1ccc(C(=S)N2CCCCCC2)cc1 | – | – | – | – | –
Cc1c(N(C)C(=O)C2CCCN2S(=O)(=O)c2ccccc2)c(=O)n(-c2ccccc2)n1C (stereo unspecified) | – | – | 71.2 | 104.0 | –
CS(=O)(=O)N1CCN(Cc2ccc([N+](=O)[O-])cc2)CC1 | – | – | 50.8 | – | –
Cc1ccc(-c2csc(NC(=O)c3ccc(S(=O)(=O)N4CCc5ccccc54)cc3)n2)cc1 | – | – | – | – | –
CCn1c(CNc2ccc(C(=O)O)cc2)nc2ccccc21 | – | – | – | – | –
CCOCC(O)CNc1ccccc1 (stereo unspecified) | – | – | – | – | –
CCOC(=O)NC(=O)CSc1nnnn1-c1ccccc1 | – | – | – | – | 37.6
CCOC(=O)CN1C(=O)COc2ccc(Cl)cc21 | – | – | – | – | –
COc1ccccc1N1CCN(C/C(O)=C(\C#N)c2nc(-c3ccccc3)cs2)CC1 | 43.2 | – | – | – | –
Nc1nncn1C(=O)CCc1ccccc1 | – | – | – | 56 | –
CC(=O)c1ccc(O)c(CSC2=NCCS2)c1 | – | – | – | 66.8 | –
NC(=O)c1c(NC(=O)C2CCCO2)sc2c1CCCCC2 (stereo unspecified) | – | – | – | – | –
CC1CCCCN1S(=O)(=O)c1coc(C(N)=O)c1 (stereo unspecified) | – | – | 41.7 | – | –
COc1cc(Cl)c(S(=O)(=O)N2CCOCC2)cc1Cl | – | – | – | – | –
Cc1ccc(CN(C)CC(=O)Nc2ccc3c(c2)CCC3)cc1 | – | – | 47.3 | – | –
O=C(CN(Cc1ccccc1)S(=O)(=O)c1ccc(F)cc1)NCCC1=CCCCC1 | – | – | – | – | –
CC1CCN(c2ccc(NC(=O)c3cccnc3)cc2)CC1 | – | – | – | – | 25.3
Nc1nncn1C(=O)CCCOc1ccccc1 | – | – | – | – | –
COc1cc(NC(=O)c2ccccc2)c(OC)cc1Cl | – | – | – | – | 27
Cc1cc(NC(=O)COC(=O)c2cccc(S(=O)(=O)N(C)C3CCCCC3)c2)no1 | 43.3 | – | – | – | –
SMILES | FXIIa inh | FXIa inh 1536 | hK5 inh | Thrombin inh | Furin inhibitor
O=C(CC1(O)C(=O)Nc2ccc(Br)cc21)c1ccc2c(c1)OCO2 (stereo unspecified) | – | – | – | 50 | –
COc1cccc(CN(C)C(=S)Nc2ccc(C)c(C)c2)c1 | – | – | – | – | –
Cc1ccc(S(=O)(=O)N/N=C\c2cn(-c3ccccc3)nc2-c2ccccc2)cc1 | – | – | – | – | –
O=[N+]([O-])c1ccc2[nH]c(O)c(N=NC3CS(=O)(=O)CC3O)c2c1 (stereo unspecified) | – | – | – | – | –
Cc1cc(NC(=O)COC(=O)C2CCN(S(=O)(=O)c3c(Cl)cccc3Cl)CC2)no1 | 43.2 | – | – | – | –
COc1cccc(-c2csc(N3CCN(C(=S)Nc4ccc(Cl)cc4)CC3)n2)c1 | – | – | – | – | –
N/C(=N/S(=O)(=O)c1ccccc1)c1cccc([N+](=O)[O-])c1 | – | – | · | – | –
CC(=O)N1CCN(c2ccc([N+](=O)[O-])cc2)CC1 | – | – | – | – | –
CS(=O)(=O)Nc1cccc(C(=O)CC2(O)C(=O)Nc3ccc(Br)cc32)c1 (stereo unspecified) | – | – | 73 | 60 | –
CC(C)c1ccc(OCC(=O)Nc2ccc(OC(F)(F)F)cc2)cc1 | – | – | – | – | –
